Laboratory results reported in ChEMBL document CHEMBL4028848, “Discovery of N-{4-[5-(4-Fluorophenyl)-3-methyl-2-methylsulfanyl-3H-imidazol-4-yl]-pyridin-2-yl}-acetamide (CBS-3595), a Dual p38α MAPK/PDE-4 Inhibitor with Activity against TNFα-Related Diseases” (J Med Chem, 2017).
Each block holds one compound with its values, some of them ahead of it. Calls of active or inactive are those of the source. The calls are words filed in the database; no cut-off is given here.

Assays:
[1] = system: Canis familiaris; assay: Cmax in Beagle dog assessed as 4-(4-(4-fluorophenyl)-1-methyl-2-(methylsulfinyl)-1H-imidazol-5-yl)pyridin-2-amine level at 40 mg/kg, po by LC-MS/MS analysis; format: ADME, organism-based, Canis lupus familiaris; parameters: dose 40 mg/kg, route oral; settings: in vivo
Summary of the method: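 Toxicokinetics from a maximum-tolerated-dose study in four Beagle dogs given 40 mg/kg orally. Plasma levels of both parent and its predominant metabolite were monitored.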

[2] = system: Liver; assay: Drug level in human liver microsomes treated with CBS-3595 at 10 to 100 uM; format: ADME, microsome
Summary of the method: (§1)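 Test compound incubated at 10, 30 and 100 μM with liver microsomes from rat, Cynomolgus monkey or human, and metabolites monitored.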

[3] = molecular target: Mitogen-activated protein kinase 14 (Homo sapiens, UniProt Q16539); assay: Inhibition of p38alpha MAPK (unknown origin) by beta-galactosidase enzyme complementation assay
[4] = system: Rattus norvegicus; assay: In vivo inhibition of P38 MAPKalpha in Sprague-Dawley rat assessed as decrease in LPS-stimulated TNFalpha level in serum at 1 mg/kg, po pretreated for 1 hr followed by LPS addition measured after 2 hrs relative to control; format: functional
Summary of the method: (§2)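 Sprague–Dawley rats (8/group) were dosed orally with vehicle or 1, 3 or 10 mg/kg. LPS 0.1 mg/kg i.v. was given 1 h after dosing. Blood was collected 2 h later and serum TNFα measured. Inhibition was calculated relative to the mean of vehicle-treated animals.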

[5] = organism: Homo sapiens; assay: Inhibition of PDE4 in LPS-stimulated human whole blood assessed as decrease in leukotriene B4 level in plasma
[6] = system: Cynomolgus monkey; assay: In vivo inhibition of P38 MAPKalpha in po dosed cynomolgus monkey assessed as decrease in TNFalpha level in LPS-stimulated whole blood pretreated for 4 weeks followed by ex vivo LPS addition measured on day 27; format: functional, organism-based; settings: Macaca fascicularis
[7] = system: Liver; assay: Drug metabolism in human liver microsomes assessed as 4-(4-(4-fluorophenyl)-1-methyl-2-(methylsulfonyl)-1H-imidazol-5-yl)pyridin-2-amine formation at 10 to 100 uM; format: ADME, microsome; summary of the method: as §1
[8] = system: Rattus norvegicus; assay: In vivo inhibition of P38 MAPKalpha in Sprague-Dawley rat assessed as decrease in LPS-stimulated TNFalpha level in serum at 3 mg/kg, po pretreated for 1 hr followed by LPS addition measured after 2 hrs relative to control; format: functional
[9] = system: Rattus norvegicus; assay: In vivo inhibition of P38 MAPKalpha in Sprague-Dawley rat assessed as decrease in LPS-stimulated TNFalpha level in serum at 10 mg/kg, po pretreated for 1 hr followed by LPS addition measured after 2 hrs relative to control; format: functional; summary of the method: as §2
[10] = Drug uptake in LPS-stimulated female Lewis rat serum at 10 mg/kg, po pretreated for 1 hrs followed by LPS addition measured after 1.5 hrs post dose; format: ADME, organism-based; settings: read-out: Drug uptake
Summary of the method: (§3)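 Female Lewis rats, n = 8/group, dosed orally at 10 mg/kg at 1, 3 or 5 h before LPS challenge. Serum aliquots taken 1.5 h after LPS were used to measure drug concentration.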

[11] = system: Rattus norvegicus; assay: In vivo inhibition of P38 MAPKalpha in Lewis rat assessed as decrease in LPS-stimulated TNFalpha level in serum at 10 mg/kg, po pretreated for 1 hr followed by LPS addition measured after 1.5 hrs post dose relative to control; format: functional
Summary of the method: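 Lewis rats, n = 8/group: females dosed orally at 10 mg/kg at −1, −3 or −5 h relative to LPS challenge, plus one male group dosed at −1 h. Male and female vehicle controls were given at −1 h. Serum TNFα was measured after LPS and compared with vehicle.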

[12] = system: Mus musculus; assay: In vivo inhibition of P38 MAPKalpha in BALB/c mouse assessed as decrease in LPS/GalN-stimulated TNFalpha level in plasma at 30 mg/kg, po administered via gavage pretreated for 1 hr followed by LPS/GalN addition measured after 1.5 hrs relative to control; format: functional
Summary of the method: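 Male BALB/c mice, n = 6/group, given 3, 10 or 30 mg/kg orally by gavage 1 h before i.p. D-GalN (500 mg/kg) plus LPS (1.5 μg/kg). Blood was taken by cardiac puncture and plasma TNFα measured against a vehicle-only control.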

[13] = system: Rattus norvegicus; assay: Antiarthritic activity in Lewis rat assessed as change in paw volume at 25 mg/kg, po bid administered for 10 days; format: functional, organism-based
Summary of the method: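 Collagen-induced arthritis in male Lewis rats (5–6 per group). Groups received vehicle, dexamethasone 1 mg/kg, test item 50 mg/kg once daily, or 25 mg/kg twice daily for 10 days. Body weight, arthritic score and paw volume were monitored, and serum COMP was measured at the end.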

[14] = system: Mus musculus; assay: Antiarthritic activity in human TNF transgenic mouse model assessed as reduction in bone erosion at 20 to 50 mg/kg/day, po for 10 weeks; format: functional, organism-based
Summary of the method: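 Heterozygous human TNF transgenic mice (8 per group) were dosed orally for ten weeks with 20 or 50 mg/kg/day as a methylcellulose suspension, alongside vehicle and infliximab i.p. controls. Joint swelling and grip strength were scored weekly, and hind paws were examined histologically at the end.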

[15] = AUC (0 to t) in mongrel dog at 30 mg/kg, po by LC-MS/MS analysis; format: ADME, organism-based, Canis lupus familiaris; settings: in vivo
Summary of the method: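 Two mongrel dogs received a single oral dose of 30 mg/kg. Blood was sampled from 0.25 to 24 h and plasma parent concentrations were determined.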

[16] = Cmax in female Sprague-Dawley rat at 30 mg/kg, po by LC-MS/MS analysis; format: ADME, organism-based; parameters: dose 30 mg/kg, route oral; settings: in vivo
[17] = Half life in female Sprague-Dawley rat at 30 mg/kg, po by LC-MS/MS analysis; format: ADME, organism-based; settings: in vivo
[18] = Tmax in male Sprague-Dawley rat at 30 mg/kg, po by LC-MS/MS analysis; format: ADME, organism-based; settings: in vivo
[19] = system: Rattus norvegicus; assay: Toxicity in rat assessed as excessive defecation at 30 to 300 mg/kg, po administered as single dose; format: organism-based; settings: in vivo
[20] = system: Cynomolgus monkey; assay: Toxicity in cynomolgus monkey assessed as induction of trchycardia at 6 to 20 mg/kg, po measured after 0.5 to 6 hrs post dose; format: organism-based, Macaca fascicularis; settings: in vivo
[21] = system: Rattus norvegicus; assay: Toxicity in Sprague-Dawley rat assessed as mortality at 2000 mg/kg, po administered via gavage after 14 days; format: organism-based; settings: in vivo, 336 h
[22] = system: Rattus norvegicus; assay: Toxicity in Sprague-Dawley rat assessed as increase in ptyalism at 150 mg/kg, po administered via gavage for daily 28 days followed by 2 weeks off without dosing; format: organism-based; settings: in vivo
[23] = Toxicity in cynomolgus monkey for 28 days; parameters: species or system Macaca fascicularis; settings: in vivo
Summary of the method: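 Cynomolgus monkeys, 32 in total, 3–5 per group. Dosed for 28 days with vehicle or 6, 12 or 20 mg/kg; the high dose was raised to 25 mg/kg/day after 1 week. Two males and two females from the control and high-dose groups were followed through a further 2-week treatment-free period. Deaths and clinical signs recorded.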

[24] = system: Salmonella typhimurium; assay: Genotoxicity in Salmonella typhimurium in absence of S9 fraction by Ames test; format: toxicity; settings: salmonella enterica subsp. enterica serovar typhimurium
Summary of the method: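 Bacterial reverse mutation (Ames) test in S. typhimurium and E. coli strains, run with and without S9 mix.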

[25] = Drug uptake in LPS-stimulated female Lewis rat serum at 10 mg/kg, po pretreated for 3 hrs followed by LPS addition measured after 1.5 hrs post dose; format: ADME, organism-based; settings: read-out: Drug uptake; summary of the method: as §3
[26] = Drug uptake in LPS-stimulated female Lewis rat serum at 10 mg/kg, po pretreated for 5 hrs followed by LPS addition measured after 1.5 hrs post dose; format: ADME, organism-based; settings: read-out: Drug uptake; summary of the method: as §3

Sequence of Mitogen-activated protein kinase 14 (Q16539 whole entry): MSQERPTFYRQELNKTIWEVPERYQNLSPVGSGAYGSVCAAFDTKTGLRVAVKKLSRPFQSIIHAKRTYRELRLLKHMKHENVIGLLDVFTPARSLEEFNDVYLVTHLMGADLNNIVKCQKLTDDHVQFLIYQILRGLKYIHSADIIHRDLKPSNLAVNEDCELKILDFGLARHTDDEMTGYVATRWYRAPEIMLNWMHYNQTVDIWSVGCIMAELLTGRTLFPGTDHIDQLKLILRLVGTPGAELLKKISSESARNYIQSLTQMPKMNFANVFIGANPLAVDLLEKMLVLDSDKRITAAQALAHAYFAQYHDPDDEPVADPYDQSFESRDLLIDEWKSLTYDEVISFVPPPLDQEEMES

Cmax [1]: 5.1 µM | Drug metabolism [2]: Metabolite_Detected
Compound: Cn1c([S+](C)[O-])nc(-c2ccc(F)cc2)c1-c1ccnc(N)c1 (configuration not stated)

Compound: CC(=O)Nc1cc(-c2c(-c3ccc(F)cc3)nc([S+](C)[O-])n2C)ccn1 (configuration not stated)
IC50 [3]: 500 nM | inhibition in vivo at 1 mg/kg [4]: 43% | inhibition [5]: Dose-dependent effect | inhibition [6]: Dose-dependent effect | Drug metabolism [7]: Metabolite_Detected | inhibition in vivo at 3 mg/kg [8]: 88% | inhibition in vivo at 10 mg/kg [9]: 96% | concentration at 1.5 h [10]: 237 ng/mL | inhibition in vivo at 10 mg/kg [11]: 76% | inhibition in vivo at 30 mg/kg [12]: 95% | Activity [13]: inactive | Activity [14]: Active | AUC(0-t) [15]: 95 µM·h | Cmax [16]: 4.8 µM | half-life [17]: 2.2 h | Tmax [18]: 0.5 h | Activity [19]: Toxic | Activity [20]: Toxic | Activity [21]: Non-Toxic | Activity [22]: Toxic | MTD at 672 h [23]: 20 mg/kg | NOAEL at 672 h [23]: > 25 mg/kg | Activity [24]: Non-Toxic | concentration at 1.5 h [25]: 526 ng/mL | concentration at 1.5 h [26]: 871 ng/mL
